The values that follow come from the array DNA melting data of Ke et al. (doi:10.1101/2024.01.08.574731).

The nature of data set [1]: melting temperature; fluorescence melt of hairpins on a sequencing array, two-state fit, raised by 9.35 °C to match UV melts. Particulars: sodium 0.088 M. An outline of the steps: (§1)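 Bootstrapped two-state fits yielded melting temperature and folding enthalpy for library hairpins. Cy3 fluorescence, with annealed Cy3 and quencher oligos, was imaged on a sequenced MiSeq flow cell in 50 mM Na-HEPES pH 8.0, 25 mM NaCl in 2.5 °C steps up to 60 °C, and normalised to pre-quench Cy3 and to control constructs. Four replicates were combined by inverse variance, and fitted temperatures were raised by 9.35 °C to match UV melts.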

A short description of data set [2]: folding enthalpy; higher = less favourable; fluorescence melt of hairpins on a sequencing array, two-state fit. The conditions noted are these: sodium 0.088 M. The method in brief:
as §1

Consider GAGAACGAAAGTTCCTC ((((((....))).))), for which, in data set [1], the Tm turned out to be 42.7 °C. In addition, in data set [2], the folding enthalpy is -14.2 kcal/mol.

With GAGAAGAAATTCTC (((((....))))), in data set [1], the Tm came to 28.9 °C. Besides, the folding enthalpy in data set [2] was -9.49 kcal/mol.

Take GAGAAGCGAAAGCTACTC (((.(((....))).))): the Tm in data set [1] was 49.9 °C. Besides, the folding enthalpy in data set [2] is -28.8 kcal/mol.

For GAGAATCCGAAAGGACTC (((..(((....)))))), the Tm in data set [1] worked out at 27.7 °C. Further, in data set [2], the folding enthalpy was -16 kcal/mol.

GAGACACGAAAGTGACTC (((.(((....))).))): the Tm in data set [1] came to 55.6 °C. In data set [2], the folding enthalpy is -36 kcal/mol.

GAGACAGAAATGTCTC ((((((....)))))): the Tm in data set [1] was found to be 52.5 °C. Moreover, in data set [2], the folding enthalpy was -34.4 kcal/mol.

As for GAGACCCGAAAGGGCCTC (((.(((....))).))), the Tm in data set [1] was determined as 58.5 °C. Besides, the folding enthalpy in data set [2] is -28.8 kcal/mol.

As to GAGACCGAAAGGTAGCTC ((((((....)))..))), the Tm in data set [1] was determined as 39.6 °C. Further, in data set [2], the folding enthalpy was -18.5 kcal/mol.

For GAGACCGAAAGGTCGCTC ((((((....)))..))), the Tm in data set [1] worked out at 69.1 °C. Further, the folding enthalpy in data set [2] was -14.3 kcal/mol.

On to GAGACCGAAAGGTTACTC ((((((....)))..))), for which the Tm in data set [1] came out at 34.8 °C. The folding enthalpy in data set [2] is -12.8 kcal/mol.

Take GAGACGCGAAAGCGCTC (((.(((....)))))): the Tm in data set [1] was 50 °C. Also, the folding enthalpy in data set [2] was -14.3 kcal/mol.

As to GAGACGGGAAACCGTCTC (((((((....))))))), the Tm in data set [1] was determined as 69 °C. The folding enthalpy in data set [2] is -28 kcal/mol.

Regarding GAGACTCCGAAAGGACTC (((..(((....)))))), in data set [1], the Tm was 25.6 °C. In addition, the folding enthalpy in data set [2] was -12.8 kcal/mol.

In the case of GAGACTGGAAACAGCCTC (((.(((....))).))), in data set [1], the Tm is 43.3 °C. Besides, the folding enthalpy in data set [2] is -23.8 kcal/mol.

With GAGACTGGAAACAGTCTC (((((((....))))))), the Tm in data set [1] came to 64.8 °C. The folding enthalpy in data set [2] is -40.3 kcal/mol.

As to GAGAGAGCGAAAGCTCTC (((..(((....)))))), the Tm in data set [1] was found to be 56.7 °C. Moreover, in data set [2], the folding enthalpy is -9.57 kcal/mol.

Turning to GAGAGAGGAAACTCTTTC ((.((((....)))).)), the Tm in data set [1] was 29.9 °C. Moreover, the folding enthalpy in data set [2] was -20.5 kcal/mol.

On to GAGAGCCGAAAGGCCTC (((.(((....)))))), for which, in data set [1], the Tm was 55.3 °C. The folding enthalpy in data set [2] was -15.6 kcal/mol.

In the case of GAGAGCGAAAGCTCCTC ((((((....))).))), the Tm in data set [1] is 49 °C. Moreover, the folding enthalpy in data set [2] was -10.3 kcal/mol.

Regarding GAGAGCGAAAGCTTACTC ((((((....)))..))), the Tm in data set [1] amounted to 30.6 °C. For the same sequence, in data set [2], the folding enthalpy is -12.3 kcal/mol.

With GAGAGCGGAAACACTCTC (((((.(....).))))), the Tm in data set [1] was found to be 43 °C. For the same sequence, in data set [2], the folding enthalpy is -28.1 kcal/mol.

With GAGAGCGGAAACGCCCTC (((.(((....))).))), in data set [1], the Tm amounted to 47.2 °C. Further, the folding enthalpy in data set [2] is -16.7 kcal/mol.

Turning to GAGAGCGGAAACGCTTTC ((.((((....)))).)), the Tm in data set [1] worked out at 46.4 °C. In addition, in data set [2], the folding enthalpy was -17.3 kcal/mol.

On to GAGAGCGGAAACGTTCTC ((((.((....)).)))), for which the Tm in data set [1] was 49.1 °C. Further, the folding enthalpy in data set [2] was -34.6 kcal/mol.

Take GAGAGGCGAAAGCCGCTC (((.(((....))).))): in data set [1], the Tm was 66.1 °C. For the same sequence, the folding enthalpy in data set [2] is -18.9 kcal/mol.

With GAGAGGGGAAACTCTCTC (((((.(....).))))), the Tm in data set [1] is 49.4 °C. In data set [2], the folding enthalpy was -26.2 kcal/mol.

As for GAGAGTGCGAAAGCACTC (((..(((....)))))), the Tm in data set [1] was 64.5 °C. Moreover, the folding enthalpy in data set [2] was -7.98 kcal/mol.

GAGAGTGGAAACACCCTC (((.(((....))).))): the Tm in data set [1] was found to be 36 °C. Besides, the folding enthalpy in data set [2] is -26.8 kcal/mol.

On to GAGAGTGGAAACGCTCTC (((((.(....).))))), for which the Tm in data set [1] was 51.7 °C. Also, the folding enthalpy in data set [2] was -36.8 kcal/mol.

As to GAGATAACGAAAGTTCTC (((..(((....)))))), the Tm in data set [1] turned out to be 30.7 °C. Also, in data set [2], the folding enthalpy was -20.8 kcal/mol.

As for GAGATACCGAAAGGTCTC (((..(((....)))))), in data set [1], the Tm turned out to be 34.3 °C. Also, the folding enthalpy in data set [2] was -15.6 kcal/mol.

For the sequence GAGATACGAAAGTAACTC (((.(((....))).))), the Tm in data set [1] stood at 44.7 °C. Also, in data set [2], the folding enthalpy was -26 kcal/mol.

For GAGATACGAAAGTACTC (((.(((....)))))), in data set [1], the Tm was found to be 36.7 °C. Further, the folding enthalpy in data set [2] was -19.9 kcal/mol.

With GAGATACGAAAGTAGCTC (((.(((....))).))), the Tm in data set [1] came out at 57.5 °C. Besides, the folding enthalpy in data set [2] is -40.8 kcal/mol.

As to GAGATCCGAAAGGACTC (((.(((....)))))), in data set [1], the Tm was 44.2 °C. Besides, in data set [2], the folding enthalpy is -18.9 kcal/mol.

With GAGATGCGAAAGCACTC (((.(((....)))))), the Tm in data set [1] is 48.4 °C. The folding enthalpy in data set [2] is -19.2 kcal/mol.

As for GAGATGGGAAACCATTTC ((.((((....)))).)), the Tm in data set [1] was found to be 35 °C. In data set [2], the folding enthalpy was -26.8 kcal/mol.
